# Source: PubChem BioAssay (The Scripps Research Institute Molecular Screening Center)
# Rows were chosen to be rich in hits. Some 1.1% of all compounds tested hit in one or more screens of this group.
# LYPLA1 inh: blocks human lysophospholipase 1, a PME1 counter-screen. 320,000 tested, 0.16% active. inhibition, % at 5.9 µM. recombinant LYPLA1, FP-Rh probe fluorescence polarization. AID 2174;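 active means inhibition above the mean of all tested compounds plus 3 SD, set per campaign, cut at about 14% in these data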;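 further: inhibitors block serine hydrolase probe labeling of LYPLA1 so polarization falls; 0% = enzyme with DMSO and 100% = wells lacking LYPLA1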
# Target sequence (O75608 whole entry, looked up): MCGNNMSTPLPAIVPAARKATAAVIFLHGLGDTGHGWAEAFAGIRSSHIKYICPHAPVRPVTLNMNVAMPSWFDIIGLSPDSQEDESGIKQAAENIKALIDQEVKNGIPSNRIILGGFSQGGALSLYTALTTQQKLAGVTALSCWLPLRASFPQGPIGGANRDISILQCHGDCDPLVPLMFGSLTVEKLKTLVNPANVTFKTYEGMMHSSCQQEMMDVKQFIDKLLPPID
# procasp7 counter: counter-screen: procaspase-7 (human) activation | recombinant procaspase-7, Ac-DEVD-pNA absorbance 405 nm; D23A/D198A/D206A triple mutant, cannot self-cleave; scale: DMSO 0, 5 µM enzyme 100 | activation, % at 8.5 µM | 330,000 tested, 0.093% active;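 active means percent activation above the screen-wide mean plus 3 SD, cut at about 25% in these data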
#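 System: Procaspase-7 triple mutant (PC-7 D3A); measure: % activation from two-timepoint absorbance difference, scaled to controls; times: 1 h compound preincubation, 2 h substrate cleavage, 25 °C; also added: Ac-DEVD-pNA substrate, 400 µM as added; measured by: Epi-absorbance of released pNA at 405 nm, two timepoints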
# proCasp3 act: activators of human procaspase-3; P42574; recombinant procaspase-3 D3A, Ac-DEVD-pNA absorbance 405 nm; activation, % at 8.5 µM; 330,000 tested, 0.11% active; AID 463141;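 active means activation above the mean of all tested compounds plus 3 SD, cut at about 21% in these data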;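 further: 0% = DMSO alone and 100% = DMSO wells spiked with extra 5 µM PC-3 D3A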
# Target sequence (P42574 whole entry D9A/D28A/D175A): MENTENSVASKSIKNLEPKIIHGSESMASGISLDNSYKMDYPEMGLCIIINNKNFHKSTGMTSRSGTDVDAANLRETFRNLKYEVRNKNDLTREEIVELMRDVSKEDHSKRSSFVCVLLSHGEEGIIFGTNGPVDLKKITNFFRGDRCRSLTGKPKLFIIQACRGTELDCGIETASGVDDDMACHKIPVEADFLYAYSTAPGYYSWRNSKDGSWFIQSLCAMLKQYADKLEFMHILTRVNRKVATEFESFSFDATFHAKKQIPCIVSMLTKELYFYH
#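 material = Procaspase-3 D3A mutant | probe or stimulus = Ac-DEVD-pNA | compound = single dose, 8.5 µM nominal compound, 0.8% DMSO | timing = 1 h preincubation, 2 h reaction | measured by = 405 nm absorbance of p-nitroaniline, reads at 0 and 120 min | benchmarks = DMSO-only low control, 5 µM PC-3 D3A high control | repeats = singlicate, each compound tested once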
# PREPL inh: inhibitors of human prolyl oligopeptidase-like enzyme PREPL; 320,000 tested, 0.68% active; inhibition, % at 5.96 µM; Q4J6C6; recombinant PREPL, fluorescence polarization activity-based probe; in the data active means inhibition above about 43%;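 further: 0% = enzyme with DMSO and 100% = wells lacking enzyme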
# LYPLA2 inh: counter-screen for PME1 inhibitors: inhibitors of human LYPLA2 | 320,000 tested, 0.38% active | inhibition, % at 5.9 µM | recombinant LYPLA2, FP-Rh probe fluorescence polarization;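 active means inhibition above the screen-wide mean plus 3 SD, limit set per campaign, cut at about 26% in these data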;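 further: 0% = LYPLA2 with DMSO and 100% = wells lacking LYPLA2 enzyme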
# PC3 D3A act: activates human procaspase-3, dual activator counter-screen; shares compounds with procasp7 counter; recombinant PC-3 D3A, Ac-DEVD-pNA absorbance 405 nm; aspartates 9, 28, 175 changed to alanine; 100% = enzyme control; activation, % at 8.5 µM; 290 tested, under 10 active;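 active means mean percent activation across triplicates above a set limit taken from the earlier primary procaspase-3 screen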;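 further: 0% = DMSO wells and 100% = DMSO wells with 5 µM added PC-3 D3A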
# Procasp7 act: confirmation of dual procaspase activators: human procaspase-7 activation. 290 tested, under 10 active. activation, % at 8.5 µM. shares compounds with procasp7 counter. AID 493115. recombinant procaspase-7, Ac-DEVD-pNA absorbance 405 nm; D23A/D198A/D206A mutant that cannot self-cleave;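 active means mean activation above a set limit carried over from the earlier primary screen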;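 further: 0% = DMSO only and 100% = DMSO with added 5 µM PC-7 enzyme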
# Starred values were filed as active, the others as inactive; . = no result given.
SMILES,LYPLA1 inh,procasp7 counter,proCasp3 act,PREPL inh,LYPLA2 inh,PC3 D3A act,Procasp7 act
Cc1ccc(Nc2nc(-c3c(C)nc4ccccn34)cs2)cc1,4,-10,-14,33,3,.,.
COc1ccc(C2C3=C(CC(C)(C)CC3=O)Nc3c2c(=O)n(C)c(=O)n3C)cc1OC (stereo not drawn),2,27*,6,-9,2,-28,-24
COc1ccc(C(C(=O)NCc2ccccc2)N(C(=O)c2snc(C(N)=O)c2N)c2ccccc2OC)cc1 (stereo not drawn),-6,29*,-23,14,-2,-31,-35
CCOC(=O)/C(C#N)=C/Nc1cc(OC)ccc1OC,3,87*,95*,1,7,9,6
CC1Cc2cc(/C(O)=C3/C(=O)C(=O)N(CCCn4ccnc4)C3c3cccc([N+](=O)[O-])c3)ccc2O1 (stereo not drawn),2,2,-2,-7,5,.,.
COc1ccc(-c2cc(C(=O)O)c3c(C)nn(-c4ccccn4)c3n2)cc1,0,16,4,-1,-3,.,.
Cc1c(C(=O)N/N=C/c2ccc(N(C)C)cc2)[nH]c2ccc(Cl)cc12,1,35*,8,8,0,-31,-28
Cn1cccc1C(=O)NCc1ccc(S(N)(=O)=O)cc1,2,1,4,0,-2,.,.
CCN(Cc1ccccc1)c1ccc(/C=N/NC(=S)NC(C)C)cc1,-4,30*,23*,9,4,0,2
O=C(O)c1ccc(Nc2cc(Cl)c3nonc3c2[N+](=O)[O-])cc1,1,-5,-13,13,4,.,.
O=C(NCCNC(=O)c1cc(Cl)ccc1Cl)c1cnccn1,1,2,-2,12,12,.,.
Cc1ccc(S(=O)(=O)c2nc(S(C)(=O)=O)sc2N2CCC(C)CC2)cc1,-3,9,7,-5,1,.,.
CC1(C)CC(=O)C=C(c2cccc(Cl)c2O)C1,1,7,8,-6,4,.,.
Cc1cc(C)c(C#N)c(OCC(=O)c2ccc(Br)cc2)n1,2,46*,4,10,0,-5,-3
O=c1cc(-c2ccc(O)cc2)oc2ccc3ccccc3c12,-10,29*,22*,2,-17,4,2
C=CCN1C(=O)/C(=C2/Sc3ccccc3N2CC)SC1=S,-3,-7,-6,-5,-5,.,.
Cc1cccc(/C=N/NC(=O)c2ccc(NC(=O)c3ccccc3C)cc2)n1,-4,34*,4,-2,-4,0,0
O=C1C(Cl)=C(NCCc2ccccc2)C(=O)N1CCc1ccccc1,-4,33*,4,-17,-4,-12,-6
CCN1C(=O)[C@@H]2[C@@H](c3ccc(-c4ccc(OC)cc4)cc3)N3CCC[C@@]3(C(=O)OC)[C@@H]2C1=O,0,-5,-9,5,-5,.,.
Cc1csc(=O)n1CCC(=O)OCC(=O)c1ccc(Br)cc1,-1,-3,-3,-6,-4,.,.
COc1ccc(OC)c(/C=N/NC(=O)c2cc3c(OC)cccc3[nH]2)c1,-15,38*,16,31,-24,3,3
Cc1ccc(OCC(=O)c2cc(C)n(C3CC3)c2C)c([N+](=O)[O-])n1,-3,-38,-22,14,12,.,.
CCCCCCc1cc2cc(S(=O)(=O)c3ccc(C)cc3)c(=O)oc2cc1O,-7,31*,86*,1,-7,-29,-35
NS(=O)(=O)c1ccc(N2N=C(c3ccccc3)CC2c2ccccc2Cl)cc1 (stereo not drawn),.,80*,47*,.,.,-28,-35
Cc1ccc(-c2cc(-c3ccc(F)cc3)nc(N)c2C#N)o1,-5,50*,42*,-3,-7,-29,-34
SMILES,LYPLA1 inh,procasp7 counter,proCasp3 act,PREPL inh,LYPLA2 inh,PC3 D3A act,Procasp7 act
COc1ccccc1[C@H]1C(c2ccccc2)=NN(c2ccccc2)[C@@H]1CO,.,50*,25*,.,.,-28,-36
CCCS(=O)(=O)c1c(S(=O)(=O)CCC)c2cc(-c3ccncc3)ccn2c1C(=O)OC,-3,34*,29*,5,0,-29,-35
O=C(Nc1ccc(O)c(-c2nc3ccccc3s2)c1)C1=COCCO1,2,32*,-1,5,5,2,1
COc1ccc(CC(=O)Nc2nn(C)c3nc4c(C)cccc4cc23)cc1,0,40*,23*,7,-1,-30,-35
Nc1c(S(=O)(=O)c2cccs2)c2nc3ccccc3nc2n1Cc1ccccc1,-21,55*,44*,-11,-31,-29,-36
Cc1cc(NC(=O)CCC(=O)N(CC(=O)NCC2CCCO2)c2ccc(C(C)C)cc2)no1 (stereo not drawn),7,-2,2,10,4,.,.
Cc1ccc(Cn2c(=O)c3cccnc3n(CC(=O)Nc3cccc(C(F)(F)F)c3)c2=O)cc1,-33,42*,1,-6,-62,-1,-1
COc1ccc(NC(=O)C/C(C)=N/NC(=O)c2ccccn2)c(OC)c1,5,-2,1,10,5,.,.
CCN(C(=O)CSc1n[nH]c(N)n1)C1CCCCC1,.,-1,-4,9,.,.,.
NC(=O)c1ccccc1NC(=O)Nc1cccc(Cl)c1Cl,-4,5,3,5,2,.,.
COc1ccc(/C=C/C=N/NC(=O)COc2ccc(OC)cc2)cc1,8,-2,3,0,9,.,.
COc1ccc(/C(C)=N/Nc2ccc(C(=O)O)cc2)c(OC)c1,1,-8,8,-7,-2,.,.
COc1cccc(-c2cc3nc(-c4ccccc4)cc(N4CCCC(O)C4)n3n2)c1 (stereo not drawn),-16,50*,36*,17,-32,-11,-11
COc1cc(/C=C2\SC(=S)N(CC(=O)O)C2=O)ccc1OC(=O)c1ccco1,-32,-15,-6,24,-61,.,.
NS(=O)(=O)c1ccc(N2N=C(c3ccccc3)CC2c2ccccc2)cc1 (stereo not drawn),-1,63*,37*,26,1,-28,-35
Cc1ccc(C(=O)N2CCCN(c3nc4cc5c(cc4cc3C#N)OCO5)CC2)cc1,1,-18,-9,37,-1,.,.
COc1ccc(-c2cc(C(F)(F)F)n3nc(C(=O)NCc4ccco4)cc3n2)cc1,-5,42*,60*,0,1,-30,-37
O=C(NCCOc1ccccc1)C1CCC(=O)N(CCCN2CCOCC2)C1 (stereo not drawn),-1,-3,5,5,5,.,.
C#CCOc1ccc(C2C3=C(CC(C)(C)CC3=O)N(CC(=O)O)C3=C2C(=O)CC(C)(C)C3)cc1OC,-5,-17,-8,-11,2,.,.
